Assay results reported in ChEMBL document CHEMBL1121554, “Antimalarials. 12. Preparation of carbon isosteres of selected 4-pyridinemethanols as suppressive antimalarials” (1980).
Calls of active or inactive are those of the source.

Tests used:
Mus musculus [1] = test: Compound was evaluated for the antimalarial activity against Plasmodium berghei in mice (Mus musculus) at the dose 640 (mg/kg) administered subcutaneously; (C) is the number of mice (Mus musculus) surviving out of five at 60 days post-infection; format: functional
Outline: (§1)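 P. berghei-infected mice, five per dose group; one subcutaneous dose given 72 h after infection. Read-out is the increase in mean survival time over infected controls, counted as active when the increase is at least 100%. Cures are mice alive out of five at 60 days post-infection. Testing was done at Rane Laboratories, University of Miami.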

Mus musculus [2] = test: Compound was evaluated for the antimalarial activity against Plasmodium berghei in mice (Mus musculus) at the dose 160 (mg/kg) administered subcutaneously; (C) is the number of mice (Mus musculus) surviving out of five at 60 days post-infection; format: functional; outline: as §1
Mus musculus [3] = test: (§2) Compound was evaluated for the antimalarial activity against Plasmodium berghei in mice (Mus musculus) at the dose 80 (mg/kg) administered subcutaneously; format: functional
Mus musculus [4] = test: Compound was evaluated for the antimalarial activity against Plasmodium berghei in mice (Mus musculus) at the dose 20 (mg/kg) administered subcutaneously; format: functional; outline: as §1
Mus musculus [5] = test: Compound was evaluated for the antimalarial activity against Plasmodium berghei in mice (Mus musculus) at the dose 40 (mg/kg) administered subcutaneously; format: functional; outline: as §1
Mus musculus [6] = test: Compound was evaluated for the antimalarial activity against Plasmodium berghei in mice (Mus musculus) at the dose 320 (mg/kg) administered subcutaneously; (C) is the number of mice (Mus musculus) surviving out of five at 60 days post-infection; format: functional; outline: as §1
Mus musculus [7] = test: Compound was evaluated for the antimalarial activity against Plasmodium berghei in mice (Mus musculus) at the dose 40 (mg/kg) administered subcutaneously; (C) is the number of mice (Mus musculus) surviving out of five at 60 days post-infection; format: functional; outline: as §1
Mus musculus [8] = test: Compound was evaluated for the antimalarial activity against Plasmodium berghei in mice (Mus musculus) at the dose 20 (mg/kg) administered subcutaneously; (A) active; format: functional; outline: as §1
Mus musculus [9] = test: Compound was evaluated for the antimalarial activity against Plasmodium berghei in mice (Mus musculus) at the dose 80 (mg/kg) administered subcutaneously; (C) is the number of mice (Mus musculus) surviving out of five at 60 days post-infection; format: functional; outline: as §1
Mus musculus [10] = test: Compound was evaluated for the antimalarial activity against Plasmodium berghei in mice (Mus musculus) at the dose 160 (mg/kg) administered subcutaneously; (A) active; format: functional; outline: as §1
Mus musculus [11] = test: Compound was evaluated for the antimalarial activity against Plasmodium berghei in mice (Mus musculus) at the dose 320 (mg/kg) administered subcutaneously; (A) active; format: functional; outline: as §1
Mus musculus [12] = test: as §2; format: functional; outline: as §1; remark: listed apart in the source
Mus musculus [13] = test: Compound was evaluated for the antimalarial activity against Plasmodium berghei in mice (Mus musculus) at the dose 80 (mg/kg) administered subcutaneously; IA is defined as inactive.; format: functional, organism-based
Mus musculus [14] = test: Compound was evaluated for the antimalarial activity against Plasmodium berghei in mice (Mus musculus) at the dose 40 (mg/kg) administered subcutaneously; (A) active; format: functional; outline: as §1
Mus musculus [15] = test: Compound was evaluated for the antimalarial activity against Plasmodium berghei in mice (Mus musculus) at the dose 80 (mg/kg) administered subcutaneous; (A) active; format: functional; outline: as §1

In the case of `CCCCN(CCCC)CC(O)c1cc(/C=C/c2ccc(C(F)(F)F)cc2)nc(/C=C/c2ccc(C(F)(F)F)cc2)c1` (stereo unspecified), the No. of cures (Mus musculus [1]) is reported as 5, the No. of cures (Mus musculus [2]) is reported as 5 and the No. of cures (Mus musculus [3]) is reported as 2. The “Delta MST” value (Mus musculus [4]) was 0.2 days, the “Delta MST” value (Mus musculus [5]) was 2.9 days and the No. of cures (Mus musculus [6]) was 5.
`CCCCNCC(O)c1cc(-c2ccc(Cl)cc2)nc(-c2ccc(Cl)cc2)c1` (stereo unspecified) was tested, and the No. of cures (Mus musculus [1]) was 5, the No. of cures (Mus musculus [2]) was 3 and the No. of cures (Mus musculus [7]) was 1. The “Delta MST” value (Mus musculus [8]) was 10.8 days, the No. of cures (Mus musculus [9]) was 2 and the No. of cures (Mus musculus [6]) was 5.
With `CCCCN(CCCC)CC(O)c1cc(-c2ccc(Cl)cc2)cc(-c2ccc(Cl)cc2)c1` (stereo unspecified) the No. of cures (Mus musculus [1]) was 5, the “Delta MST” value (Mus musculus [10]) was 9.7 days and the “Delta MST” value (Mus musculus [4]) was 0.3 days. The “Delta MST” value (Mus musculus [11]) was 13.9 days, the “Delta MST” value (Mus musculus [12]) was 4.1 days and the “Delta MST” value (Mus musculus [5]) was 0.5 days.
In the case of `CCCCNCC(O)c1cc(/C=C/c2ccc(C(F)(F)F)cc2)nc(/C=C/c2ccc(C(F)(F)F)cc2)c1` (stereo unspecified), the “Delta MST” value (Mus musculus [13]) is reported as “inactive”.
In the case of `CCCCNCC(O)c1cc(/C=C/c2ccc(C(F)(F)F)cc2)cc(/C=C/c2ccc(C(F)(F)F)cc2)c1` (stereo unspecified), the “Delta MST” value (Mus musculus [13]) is reported as “inactive”.
`CCCCN(CCCC)CC(O)c1cc(-c2ccc(Cl)cc2)nc(-c2ccc(Cl)cc2)c1` (stereo unspecified) was tested, and the No. of cures (Mus musculus [1]) was 5, the No. of cures (Mus musculus [2]) was 3 and the “Delta MST” value (Mus musculus [14]) was 15.7 days. For the same molecule, the “Delta MST” value (Mus musculus [4]) was 2.3 days, the No. of cures (Mus musculus [9]) was 3 and the No. of cures (Mus musculus [6]) was 4.
`CCCCNCC(O)c1cc(-c2ccc(Cl)cc2)cc(-c2ccc(Cl)cc2)c1` (stereo unspecified) was tested, and the No. of cures (Mus musculus [2]) was 5, the “Delta MST” value (Mus musculus [4]) was 0.5 days and the No. of cures (Mus musculus [9]) was 3. The “Delta MST” value (Mus musculus [5]) was 1.3 days and the No. of cures (Mus musculus [6]) was 5.
In the case of `CCCCN(CCCC)CC(O)c1cc(/C=C/c2ccc(C(F)(F)F)cc2)cc(/C=C/c2ccc(C(F)(F)F)cc2)c1` (stereo unspecified), the No. of cures (Mus musculus [2]) is reported as 5, the “Delta MST” value (Mus musculus [4]) is reported as 0.5 days and the “Delta MST” value (Mus musculus [5]) is reported as 0.5 days. For the same molecule, the “Delta MST” value (Mus musculus [15]) was 8.1 days and the No. of cures (Mus musculus [6]) was 5.
